From ChEMBL document CHEMBL1268890, “Binding of diarrheic shellfish poisoning toxins to okadaic acid binding proteins purified from the sponge Halichondria okadai” (Bioorg Med Chem, 2010)
Activity calls are given as the source filed them. No cut-off for these calls is given here.

Columns and labels:
[1] = system: BL21-DE3; experiment: Displacement of [24-3H]OA from Halichondria okadai recombinant OABP 2.1 expressed in Escherichia coli BL21 (DE3) cells
[2] = target: T1, Okadaic acid binding protein 2.3 (Halichondria okadai) (UniProt B0M1D1); experiment: Displacement of [24-3H]OA from Halichondria okadai recombinant OABP 2.3 expressed in Escherichia coli BL21 (DE3) cells
T1 sequence (whole entry): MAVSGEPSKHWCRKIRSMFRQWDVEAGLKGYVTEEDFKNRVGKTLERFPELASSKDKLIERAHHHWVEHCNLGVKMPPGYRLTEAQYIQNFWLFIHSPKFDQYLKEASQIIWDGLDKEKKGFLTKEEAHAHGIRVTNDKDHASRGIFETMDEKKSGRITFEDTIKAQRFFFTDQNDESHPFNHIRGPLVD

[3] = system: P388; experiment: Blockade of mitomycin-induced cytotoxicity in mouse P388 cells after 2 days by WST-8 assay in presence of Halichondria okadai recombinant OABP 2.1; format: functional, cell-based
[4] = system: P388; experiment: Blockade of okadaic acid-induced cytotoxicity in mouse P388 cells after 2 days by WST-8 assay in presence of Halichondria okadai recombinant OABP 2.1; format: functional, cell-based; conditions: P388, 48 h
How it was run: (§1)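 P388 cells kept in RPMI 1640 with FBS, penicillin and streptomycin. Cells exposed to 100 nM okadaic acid together with graded concentrations of recombinant OABP for 2 days. WST-8 then added for 4 h; relative viability read as absorbance at 450 nm; EC50 from dose-response.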

[5] = system: P388; experiment: Blockade of okadaic acid-induced cytotoxicity in mouse P388 cells after 2 days by WST-8 assay in presence of Halichondria okadai recombinant OABP 2.3; format: functional, cell-based; conditions: P388, 48 h; how it was run: as §1

| Structure (SMILES) | Activity [1] | Activity [2] | Activity [3] | EC50 [4] [nM] | EC50 [5] [nM] |
| --- | --- | --- | --- | --- | --- |
| C=C1[C@@H](O)[C@@H]2O[C@]3(CC[C@H](/C=C/[C@@H](C)[C@@H]4CC(C)=C[C@@]5(O[C@H](C[C@@](C)(O)C(=O)O)CC[C@H]5O)O4)O3)CC[C@H]2O[C@@H]1[C@@H](O)C[C@H](C)[C@H]1O[C@@]2(CC[C@H]1C)OCCC[C@H]2C | Dose-dependent effect | Dose-dependent effect |  |  |  |
| C=C1[C@@H](O)[C@@H]2O[C@]3(CC[C@H](/C=C/[C@@H](C)[C@@H]4CC(C)=C[C@@]5(O[C@H](C[C@@](C)(O)C(=O)O)CC[C@H]5O)O4)O3)CC[C@H]2O[C@@H]1[C@@H](O)C[C@H](C)[C@H]1O[C@@]2(CCCCO2)CC[C@H]1C [OKADAIC ACID] | Dose-dependent effect | Dose-dependent effect | inactive | 92 | 87 |
